KCNQ1 block = human KCNQ1 channel inhibition; P51787; CHO-K1 KCNQ1, FluxOR thallium flux fluorescence; stronger effect = higher value; B-score at 10 µM; hit rate 1.3% among 310,000;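 active means compounds whose thallium flux B-score, printed positive for inhibition, exceeds three library SD while starting fluorescence stays within three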;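 further: channel opened by potassium depolarization with thallium stimulus after 20 min compound exposure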
Target sequence (P51787 whole entry, looked up): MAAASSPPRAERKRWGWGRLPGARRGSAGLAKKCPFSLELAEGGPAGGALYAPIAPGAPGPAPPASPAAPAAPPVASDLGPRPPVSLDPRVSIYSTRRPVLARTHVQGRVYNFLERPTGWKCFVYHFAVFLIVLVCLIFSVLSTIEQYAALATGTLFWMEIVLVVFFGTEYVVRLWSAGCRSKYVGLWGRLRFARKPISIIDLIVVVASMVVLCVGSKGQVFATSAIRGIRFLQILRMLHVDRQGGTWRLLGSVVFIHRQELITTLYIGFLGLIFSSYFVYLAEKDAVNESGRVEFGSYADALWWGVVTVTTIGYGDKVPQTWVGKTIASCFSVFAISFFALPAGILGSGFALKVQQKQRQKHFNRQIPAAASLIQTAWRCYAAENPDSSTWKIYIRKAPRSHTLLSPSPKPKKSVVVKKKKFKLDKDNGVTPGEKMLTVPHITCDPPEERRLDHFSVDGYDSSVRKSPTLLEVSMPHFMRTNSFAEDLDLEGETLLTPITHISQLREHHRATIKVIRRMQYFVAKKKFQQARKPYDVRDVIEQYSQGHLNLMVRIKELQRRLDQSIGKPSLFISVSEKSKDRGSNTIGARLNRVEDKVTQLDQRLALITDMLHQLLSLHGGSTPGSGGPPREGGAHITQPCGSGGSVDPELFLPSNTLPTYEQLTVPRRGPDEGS
Kir21 block = inhibitors of mouse Kir2.1 inward-rectifier potassium channel | HEK293-Kir2.1, FluxOR thallium flux fluorescence; stronger effect = lower value | hit rate 0.85% among 310,000 | B-score at 10 µM;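 active means fluorescence ratio B-score at or below minus 3 SD of library scores, with starting-brightness B-score within 2 SD, cut at about -4.2 in these data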;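 further: channel flux triggered by added potassium and thallium sulfate stimulus; B-score of peak minus minimum fluorescence over baseline after thallium stimulus; more negative B-score means stronger Kir2.1 block with less thallium influx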
KCNK3 block = human KCNK3 channel inhibition, primary screen; CHO-KCNK3 thallium flux, FluxOR fluorescence; stronger effect = lower value; hit rate 0.84% among 340,000; B-score at 10 µM; O14649;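 active means B-score under library mean minus 4 SD, starting fluorescence ratio at most library mean plus 5 SD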;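 further: more negative B-score means stronger inhibition of thallium flux through KCNK3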
hERG protect = compounds protecting human hERG from proarrhythmic drug block; activation (rescue from dofetilide block), less the hit threshold, % at 10 µM; CHO-hERG, FluxOR thallium flux, dofetilide IC70 present; hit rate 0.51% among 310,000;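 active means activation above the mean of controls blocked by dofetilide plus 5 SD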;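 further: thallium influx through hERG after potassium depolarization seen as dye fluorescence rise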
KCNK9 block = inhibitors of human KCNK9 two-pore domain potassium channel; Q9NPC2; HEK293 KCNK9, FluxOR thallium flux fluorescence; stronger effect = lower value; B-score at 10 µM; hit rate 1.2% among 310,000;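 active means ratio B-score over 3 SD below the library mean, with starting fluorescence within 5 SD of its mean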;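 further: negative B-score means less thallium flux so channel inhibition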
KCNQ1 act = potentiates or activates the human KCNQ1 potassium channel | B-score at 10 µM | CHO-K1 KCNQ1, thallium flux FluxOR fluorescence; stronger effect = higher value | hit rate 0.35% among 310,000 | P51787;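 active means fluorescence ratio B-score, a plate-corrected score, at least three library SD, with initial intensity B-score within 5 SD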
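Assay system: CHO-K1 cells stably expressing KCNQ1. Medium: assay buffer for compound exposure, DMSO matched across wells. Timing: 37 °C overnight plating, 90-min dark dye load, 20-min compound pretreatment. Signal: kinetic FluxOR fluorescence, 10 s baseline plus 110 s post-stimulus.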
KCNK9 block conf = human KCNK9 inhibitor confirmation; shares compounds with KCNK9 block; HEK293 KCNK9 cells, FluxOR thallium flux fluorescence; inhibition, % at 10 µM; hit rate 43% among 4,900;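 active means thallium signal inhibited by more than 5 SD of the compound-free buffer control wells, on both duplicate plates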
Kir21 sel = mouse Kir2.1 off-target activity of KCNK9 modulators; shares compounds with KCNK9 block; Kir2.1 cells, FluxOR thallium flux fluorescence; inhibition, % at 10 µM; hit rate 4% among 4,900; AID 492993;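 active means thallium signal drop more than 5 SD beyond the mean of the no-compound control wells, seen in both duplicate plates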;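 further: signal is fluorescence rise after thallium addition divided by baseline fluorescence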
HEK293 Tl ctr = second counter-screen for KCNK9 modulators: effect in non-induced cells | shares compounds with KCNK9 block | non-induced KCNK9-HEK293, FluxOR thallium flux | inhibition, % at 10 µM | hit rate 40% among 4,900 | AID 492997;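 active means thallium signal drop beyond 5 SD of the untreated control mean, on both duplicate plates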
Each line names hits and unclear results; the compound was inactive in the other large screens (follow-up assays come after a bar, where shown); ! = not active in a repeat. Most compounds without a hit are left out; they make up all but 3.8% or so of the library.

COc1cc(C(=O)Nc2cc3c(cc2N2CCCCC2)n(C)c(=O)n3C)cc(OC)c1OC	KCNK9 block -19.6 | KCNK9 block conf 67.0% | Kir21 sel inactive | HEK293 Tl ctr inactive
C/C(=N\Nc1nc(-c2ccccc2O)nc2ccccc12)c1ccccc1	none
COc1cccc(/C=N/Nc2ncnc(Cl)c2N)c1O	none
CCc1noc(C)c1C(=O)Nc1cc(Cl)ccc1N1CCOCC1	none
COc1ccc(COc2ccsc2C(=O)Nc2ccc(Cl)cc2)cc1	KCNK9 block -9 | KCNK9 block conf 44% | Kir21 sel inactive | HEK293 Tl ctr 26%
Fc1ccc(CNc2ncnc3cc(Cl)ccc23)cc1	none
O=[N+]([O-])c1ccc(Cl)c(S(=O)(=O)N2CCCCCC2)c1	KCNK9 block -11 | KCNK9 block conf inactive | Kir21 sel inactive | HEK293 Tl ctr 24%
CCOC(=O)c1cnn(-c2nc(SC)nc3sc4c(c23)CCCC4)c1N	hERG protect 9.2, KCNK9 block -16, KCNQ1 act 12 | KCNK9 block conf 66% | Kir21 sel inactive | HEK293 Tl ctr 33%
O=S(=O)(Nc1nc2ccccc2nc1Nc1cccc(S(=O)(=O)N2CCCCC2)c1)c1ccccc1	none | KCNK9 block conf inactive | Kir21 sel inactive | HEK293 Tl ctr 25.0%
COc1ccc(C(=O)C2CCCN(C(=O)c3ccc(CSC)o3)C2)cc1F (configuration not stated)	none | KCNK9 block conf inactive | Kir21 sel inactive | HEK293 Tl ctr inactive
CCCCCCCCCCCCCCCCn1cc[n+](C)c1	KCNQ1 block 10!, KCNK3 block -12!, KCNK9 block -12! | KCNK9 block conf 62% | Kir21 sel 44% | HEK293 Tl ctr 26%
COC(=O)C(NC(=O)CCc1nnc2ccc(N3CCC(C)CC3)nn12)C(C)C (configuration not stated)	none
COc1ccc(CNCC(O)(c2ccccc2)c2ccccc2)cc1OC	none
CN(C)CCCn1c(N)c(S(=O)(=O)c2ccccc2)c2nc3ccccc3nc21	none
O=C(c1ccc(Cl)c([N+](=O)[O-])c1)N1CCN(C(=O)c2ccco2)CC1	none
O=[N+]([O-])c1c(C(Cl)Cl)nn(-c2ccc(Cl)cc2)c1N1CCCCC1	none | KCNK9 block conf inactive | Kir21 sel inactive | HEK293 Tl ctr inactive
O=C(O)C1=C[C@@H](c2ccccc2)C[C@@H](OCCCCO)O1	none
CCOC(=O)c1sc(NC(=S)NC(=O)c2ccccc2Cl)c(C(=O)OCC)c1C	KCNK9 block -9.1 | KCNK9 block conf inactive | Kir21 sel inactive | HEK293 Tl ctr inactive
Cc1cc2ccccn2c1C(=O)c1ccccc1Br	KCNK9 block -8.3 | KCNK9 block conf inactive | Kir21 sel inactive | HEK293 Tl ctr inactive
COc1cccc(NC(=O)c2ccc3c(c2)OCO3)c1	none
CC(C)N(Cc1ccccc1)S(=O)(=O)c1cccs1	Kir21 block -4.8, KCNK3 block -11, KCNK9 block -8.5 | KCNK9 block conf 40% | Kir21 sel inactive | HEK293 Tl ctr 37%
Cc1c(Cl)cccc1NC(=O)Nn1cnnc1	none
Cc1nn(-c2ccccc2)c(Cl)c1/C=N/Nc1nc2ccccc2n1C	none | KCNK9 block conf inactive | Kir21 sel inactive | HEK293 Tl ctr inactive
COc1ccc(C2CC(c3cccs3)=Nc3ccccc3S2)cc1 (configuration not stated)	KCNK9 block -12 | KCNK9 block conf 52% | Kir21 sel inactive | HEK293 Tl ctr 36%
COCCCNC(=O)/C(C#N)=c1\s/c(=C\c2ccccc2OC(F)F)c(=O)n1CCCOC	none
Nc1nc(N2CCN(c3ccccn3)CC2)nc2ccccc12	none
CC1COC(c2cccn2Cc2ccccc2Cl)=N1 (configuration not stated)	none
CCCCNC(=O)c1onc(CSc2ccc(F)cc2)c1C(=O)NCCCC	none | KCNK9 block conf inactive | Kir21 sel inactive | HEK293 Tl ctr inactive
COc1cccc(C(=O)NC(=S)Nc2ccc3c4c(cccc24)CC3)c1	none | KCNK9 block conf inactive | Kir21 sel inactive | HEK293 Tl ctr inactive
Cc1ccc(/C=C/C(=O)c2ccccc2O)cc1	none
COc1ccc([N+](=O)[O-])cc1NC(=O)Cn1ccsc1=N	none
CCOC(=O)Cc1csc(NC(=O)COc2ccccc2OCC)n1	none
COC(=O)c1nc(NC(=S)NC(=O)c2cccs2)sc1C	none
CN(C)CCCNC(=O)c1ccc(CN(c2ccccc2)S(C)(=O)=O)cc1	none
CCCCc1noc(-c2c(-c3ccccc3Cl)noc2C)n1	none | KCNK9 block conf inactive | Kir21 sel inactive | HEK293 Tl ctr inactive
O=C(CCNC(=O)c1ccccc1Cl)Nc1ccc(Br)c(C(F)(F)F)c1	none
COc1ccccc1OCCSc1nnnn1-c1ccc(C)cc1	none | KCNK9 block conf inactive | Kir21 sel inactive | HEK293 Tl ctr inactive
Cc1ccccc1CNS(=O)(=O)c1ccccc1[N+](=O)[O-]	none
CCOC(=O)C1CCN(C/C=C/c2ccccc2[N+](=O)[O-])CC1	none
CCSCC1COC(c2cccn2Cc2ccc(C)cc2)=N1 (configuration not stated)	none | KCNK9 block conf inactive | Kir21 sel inactive | HEK293 Tl ctr 25.5%
Cc1cc(C)c(C#N)c(SCC(=O)c2cc(C)n(CCc3ccccc3)c2C)n1	KCNK9 block -8.18 | KCNK9 block conf 31.5% | Kir21 sel inactive | HEK293 Tl ctr 34.5%
COc1ccc(OC)c(NC(=O)Cc2coc3ccc(C)cc23)c1	none
COc1ccc(NC(=O)CN(C)Cc2cccs2)cc1Cl	KCNK3 block -11.3, KCNK9 block -12.8 | KCNK9 block conf 32.5% | Kir21 sel inactive | HEK293 Tl ctr 33.0%
CC(C)CSC1=NSC2=NC(=O)/C(=C\c3ccccc3)C(=N)N12	hERG protect 22, KCNQ1 act 20 | KCNK9 block conf inactive | Kir21 sel inactive | HEK293 Tl ctr inactive
O=[N+]([O-])c1cc(-c2cnc3ccccc3n2)ccc1Oc1ccc(F)cc1	none

Screens as filed in PubChem BioAssay.
